Values after ≈ are worked out from the molar mass of the structure shown.

The values that follow come from ChEMBL document CHEMBL1152843, “Synthesis of new series of 5,6-dihydro-4H-1,2-oxazines via hetero Diels-Alder reaction and evaluation of antimicrobial activity” (2009).

Holding throughout (type): functional
Assay [1] has as its system Fusarium verticillioides. Kind of assay: Antifungal activity against Fusarium moniliforme after 48 hrs by cup diffusion method.
Assay [2] relates to Staphylococcus aureus. Nature of the assay: Antibacterial activity against Staphylococcus aureus MTCC 737 at 20 ug after 24 hrs by cup diffusion method. As to conditions: MTCC 737, 24 h, read-out: IZ. In short, it runs like this:
(§1)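 Agar cup diffusion. Plates of sterile medium in 9 cm dishes were seeded with 1 × 10⁵ cfu of bacteria, with the suspension adjusted to at least 1 × 10⁵ cfu/ml in nutrient broth. Compound in DMF was placed in 5 mm cups and pre-diffused for 1 h. Plates were incubated at 37 °C for 24 h and the inhibition zone measured in mm. DMF served as negative control.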

Assay [3] concerns Fusarium oxysporum. Nature of the assay: Antifungal activity against Fusarium oxysporum after 48 hrs by cup diffusion method.
Assay [4] concerns Escherichia coli. Kind of assay: Antibacterial activity against Escherichia coli MTCC 443 after 24 hrs by cup diffusion method.
In assay [5] the test system is Pseudomonas aeruginosa. Kind of assay: Antibacterial activity against Pseudomonas aeruginosa MTCC 1688 at 20 ug after 24 hrs by cup diffusion method. To be noted: MTCC 1688, 24 h, read-out: IZ. In short, it runs like this: as §1
In assay [6] the test system is Pseudomonas aeruginosa. Kind of assay: Antibacterial activity against Pseudomonas aeruginosa MTCC 1688 after 24 hrs by cup diffusion method.
For assay [7], the system named is Aspergillus flavus. Nature of the assay: Antifungal activity against Aspergillus flavus after 48 hrs by cup diffusion method.
The subject of assay [8] is Fusarium oxysporum. Kind of assay: Antifungal activity against Fusarium oxysporum at 20 ug after 48 hrs by cup diffusion method. As to conditions: read-out: IZ. In a few lines: (§2)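 Cup diffusion on 9 cm plates seeded with 1 × 10⁶ cfu of fungi, with spores adjusted to at least 1 × 10⁶ cfu/ml in potato dextrose broth. Compound in DMF was placed in 5 mm agar cups and left 1 h to diffuse. Plates were incubated at 28 °C for 48 h and the inhibition zone read in mm. DMF was the negative control.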

The subject of assay [9] is Fusarium verticillioides. Nature of the assay: Antifungal activity against Fusarium moniliforme at 20 ug after 48 hrs by cup diffusion method. As to conditions: read-out: IZ. In short, it runs like this:
as §2

Assay [10] concerns Escherichia coli. Nature of the assay: Antibacterial activity against Escherichia coli MTCC 443 at 20 ug after 24 hrs by cup diffusion method. To be noted: MTCC 443, 24 h, read-out: IZ. In a few lines:
as §1

The test system of assay [11] is Aspergillus niger. Nature of the assay: Antifungal activity against Aspergillus niger after 48 hrs by cup diffusion method.
Assay [12] deals with Klebsiella pneumoniae. Nature of the assay: Antibacterial activity against Klebsiella pneumoniae […] at 20 ug after 24 hrs by cup diffusion method. To be noted: for zone of inhibition at 20 µg/disc: read-out: IZ. In a few lines: as §1
Assay [13] concerns Aspergillus niger. Kind of assay: Antifungal activity against Aspergillus niger at 20 ug after 48 hrs by cup diffusion method. As to conditions: read-out: IZ. In a few lines: as §2
Assay [14] concerns Aspergillus flavus. Kind of assay: Antifungal activity against Aspergillus flavus at 20 ug after 48 hrs by cup diffusion method. As to conditions: read-out: IZ. In a few lines: as §2
The test system of assay [15] is Staphylococcus aureus. Nature of the assay: Antibacterial activity against Staphylococcus aureus MTCC 737 after 24 hrs by cup diffusion method.
For assay [16], the system named is Klebsiella pneumoniae. Kind of assay: Antibacterial activity against Klebsiella pneumoniae […] after 24 hrs by cup diffusion method.

As for `COc1ccc(C2=NOC(CCl)CC2)cc1OC` (centres undefined), the MIC in assay [1] worked out at 15 µg/mL (≈ 55.6 µM); in [3] it was 10 µg/mL (≈ 37.1 µM); in [4] (MTCC 443, 24 h) it was 20 µg/mL (≈ 74.1 µM); in assay [6] (MTCC 1688, 24 h), 15 µg/mL (≈ 55.6 µM); in assay [7], 15 µg/mL (≈ 55.6 µM); in [11], 20 µg/mL (≈ 74.1 µM). Further, the MIC stood at 10 µg/mL (≈ 37.1 µM) in [15] (MTCC 737, 24 h) and 10 µg/mL (≈ 37.1 µM) in assay [16]. Moreover, the zone of inhibition at 20 µg/disc in assay [2] was 17.8 mm; in assay [5], 9.83 mm; in [8], 28.7 mm; in assay [9], 26.5 mm; in [10], 13.8 mm; in assay [12] it was 17 mm. The zone of inhibition at 20 µg/disc in assay [13] worked out at 18.7 mm; in assay [14] it was 20.8 mm.

For the molecule `CCOC(=O)C1CCC(c2ccc3c(c2)CCC3)=NO1` (centres undefined), the MIC in assay [1] turned out to be 20 µg/mL (≈ 73.2 µM); in assay [3], 10 µg/mL (≈ 36.6 µM); in assay [4] (MTCC 443, 24 h) it was 30 µg/mL (≈ 110 µM); in assay [6] (MTCC 1688, 24 h), 20 µg/mL (≈ 73.2 µM); in assay [7], 10 µg/mL (≈ 36.6 µM); in assay [11], 15 µg/mL (≈ 54.9 µM). Besides, the MIC in [15] (MTCC 737, 24 h) is 20 µg/mL (≈ 73.2 µM); in assay [16], 25 µg/mL (≈ 91.5 µM). Besides, the zone of inhibition at 20 µg/disc in assay [2] worked out at 18.7 mm; in assay [5] it was 13.4 mm; in [8], 36.5 mm; in assay [9] it was 32.8 mm; in assay [10], 10.7 mm; in assay [12], 13.5 mm. Besides, the zone of inhibition at 20 µg/disc in assay [13] turned out to be 26.7 mm; in assay [14], 28.5 mm.

Regarding `CCOC(=O)C1CCC(c2ccc(C)c(C)c2)=NO1` (centres undefined), the MIC in assay [1] amounted to 25 µg/mL (≈ 95.7 µM); in assay [3], 15 µg/mL (≈ 57.4 µM); in assay [4] (MTCC 443, 24 h), 20 µg/mL (≈ 76.5 µM); in [6] (MTCC 1688, 24 h) it was 20 µg/mL (≈ 76.5 µM); in assay [7], 15 µg/mL (≈ 57.4 µM); in assay [11], 20 µg/mL (≈ 76.5 µM). Moreover, the MIC in [15] (MTCC 737, 24 h) was 10 µg/mL (≈ 38.3 µM); in assay [16] it was 15 µg/mL (≈ 57.4 µM). In addition, the zone of inhibition at 20 µg/disc in assay [2] was determined as 17.8 mm; in assay [5] it was 12.8 mm; in assay [8], 19.8 mm; in assay [9] it was 16.7 mm; in [10], 13.5 mm; in assay [12] it was 16.7 mm. The zone of inhibition at 20 µg/disc in assay [13] came out at 11.5 mm; in assay [14], 12.7 mm.

In the case of `CC1(C)S[C@@H]2[C@H](NC(=O)Cc3ccccc3)C(=O)N2[C@H]1C(=O)O` [PENICILLIN G], the zone of inhibition at 20 µg/disc in assay [2] was 9.38 mm; in assay [5], 0 mm; in assay [10] it was 0 mm; in assay [12] it was 0 mm.

For the molecule `Cc1ccc(C2=NOC(CCl)CC2)cc1C` (centres undefined), the MIC in [1] was 20 µg/mL (≈ 84.1 µM); in assay [3], 10 µg/mL (≈ 42.1 µM); in [4] (MTCC 443, 24 h), 20 µg/mL (≈ 84.1 µM); in assay [6] (MTCC 1688, 24 h), 15 µg/mL (≈ 63.1 µM); in assay [7], 15 µg/mL (≈ 63.1 µM); in assay [11], 15 µg/mL (≈ 63.1 µM). The MIC was 10 µg/mL (≈ 42.1 µM) in assay [15] (MTCC 737, 24 h) and 15 µg/mL (≈ 63.1 µM) in [16]. The zone of inhibition at 20 µg/disc in [2] stood at 20.7 mm; in assay [5], 17.6 mm; in assay [8] it was 20.7 mm; in [9], 11.5 mm; in [10], 14.8 mm; in assay [12] it was 15.8 mm. For the same molecule, the zone of inhibition at 20 µg/disc in assay [13] turned out to be 8.5 mm; in [14], 9.5 mm.

As to `ClCC1CCC(c2ccc3c(c2)CCC3)=NO1` (centres undefined), the MIC in assay [1] came out at 20 µg/mL (≈ 80.1 µM); in [3], 10 µg/mL (≈ 40 µM); in assay [4] (MTCC 443, 24 h), 20 µg/mL (≈ 80.1 µM); in [6] (MTCC 1688, 24 h), 15 µg/mL (≈ 60.1 µM); in [7] it was 10 µg/mL (≈ 40 µM); in assay [11], 15 µg/mL (≈ 60.1 µM). In addition, the MIC in assay [15] (MTCC 737, 24 h) came out at 10 µg/mL (≈ 40 µM); in assay [16], 15 µg/mL (≈ 60.1 µM). Besides, the zone of inhibition at 20 µg/disc in assay [2] turned out to be 13.5 mm; in [5] it was 34.5 mm; in [8], 38.5 mm; in [9], 34.5 mm; in [10], 11.8 mm; in assay [12], 25.8 mm. Besides, the zone of inhibition at 20 µg/disc came to 28.8 mm in assay [13] and 32.8 mm in assay [14].

GENTAMICIN: the MIC turned out to be 20 µg/mL in assay [4], 15 µg/mL in [6], 15 µg/mL in assay [15] and 15 µg/mL in assay [16]. For the same molecule, in assay [12], the inhibition zone (IZ) is 17.5 mm.
